Source: the RNAGym collection of RNA variant scans (doi:10.1126/science.aae0568)
Variants at the floor of the assay were thinned out.

B1: tRNA (parent)
chain: GUUCCGUUGGCGUAAUGGUAACGCGUCUCCCUCCUAAGGAGAAGACUGCGGGUUCGAGUCCCGUACGGAACG

Variants of: B1
Assay: yeast fitness relative to wild type (ratio to wild type); higher = fitter; tRNA-Arg(CCU), competitive growth, 37 C, YPD
Procedure, shortened: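 Amplicons of the tRNA-Arg(CCU) gene were sequenced, 100-nucleotide paired-end, from the start population and from each end population of a pooled yeast competition. The competition, in six parallel replicates, lasted 24 hours in YPD at 37°C. Fitness relative to wild type was calculated from changes in genotype frequencies. Genotypes had to have ≥ 100 starting reads, and estimates < 0.5 were set to 0.5.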

Variant	yeast fitness
A42G G58C A70U	0.748
G41C G67A	0.89
A42G G58A	0.879
A42U C61U C62U	0.612
G41C C60G	0.695
G41C G44C C55A	0.563
A42G G56A	0.87
A42C C61U C62G	≤ 0.5
A42C U47G	0.607
A42C G58A C62A	≤ 0.5
A42U A43U A57G	0.534
A42G C60G C61G	≤ 0.5
A42U C49U G50A	0.651
A42U A65G C66G G68A	0.551
A42C G52C A69C	0.607
A42G U54A U59A	0.541
A42U C49U G51A	0.665
G41C G48C A69C	0.606
A42G C66A	0.599
A42G C49U G51A	0.535
A42U C55U	0.709
G41C G56A	0.825
A42G C55U A65C	0.535
G41C C55A A69U	≤ 0.5

Variant	yeast fitness
A42G C49G	0.767
A42G C49A	0.782
A42C A57C C61A	≤ 0.5
A42C C55U	0.744
A42C C55G	0.612
A42U A43G G48C U53A A65U A70C	≤ 0.5
A42C U47C A69U	0.821
A42G C49U A65U	≤ 0.5
A42G G51A C60U G63A	≤ 0.5
A42C C49A C66A	≤ 0.5
G41C G58A C61A	≤ 0.5
A42C G48C G67A	0.574
A42C C49G G50A	0.507
A42G G44C	0.906
A42C G48C C55U	0.557
A42C A45C G48A	0.958
A42G U59C C61U	0.502
A42C C55A A65U	≤ 0.5
A42U A69G	1.11
A42U A69C	0.959
A42C G51A	0.849
A42U C46U A69C	0.9
A42C G51A A70C	0.578
A42C G63C A69C	≤ 0.5

Variant	yeast fitness
A42C A45G	0.95
A42G G67U	0.633
A42G C49G U54C G63C	0.524
A42C C62U C66U	0.507
A42G A45G U47C G51C	≤ 0.5
A42G A43G C46G G56C	0.57
A42U	0.978
A42C	0.967
A42G	0.934
A42C C49U	0.939
G41C U59A	0.801
A42C A43U G56C C66U	≤ 0.5
G41C C62A	0.713
G41C C49A G67A	≤ 0.5
A42C U53A U54A	≤ 0.5
A42C C46G C66A	0.552
A42G C61A C66A	≤ 0.5
A42C C46G	0.753
A42C C46A	0.783
A42G C55G	0.669
A42G G48A G51C	≤ 0.5
A42C A69C A70U	0.721
A42U C62U	0.991
A42U C62G	0.596

Variant	yeast fitness
A42C A43C C55G A57G	0.641
G41C C55A A70G	0.551
A42C C46G A65U	≤ 0.5
A42C A45G G51A	≤ 0.5
G41C C66G	0.594
G41C G52C A69C	≤ 0.5
A42G C49G U54C G63C A70U	0.547
A42G A45U U64C A70C	≤ 0.5
G41C C62U A69C	0.619
A42G A43C	1.17
A42G A43U	1.03
G41C C60U U64G G67A	≤ 0.5
A42G A69C	0.95
A42G U54G	0.562
A42C A70U	1.02
G41C G48C	0.813
A42U A57C A65U	0.589
A42C A69U	0.927
A42C A69G	0.97
A42G C46U	0.974
A42U A57C	0.681
A42U A57G	0.905
A42C G50C	0.548
A42C C60U	0.749

Variant	yeast fitness
A42C G68A	0.898
A42C G68U	0.873
A42U C49G C55A	≤ 0.5
A42C U64G	0.596
A42C C55G A57C C62U	≤ 0.5
A42G U47A	0.785
A42G G44C U59A	0.537
A42U A45U C60U A65C	≤ 0.5
A42G G51U A70C	≤ 0.5
A42G A45U	0.952
A42G A45G	0.786
G41C G68A	0.883
G41C G68C	0.774
A42C G67A	0.833
G41U A45U C49U C61G	≤ 0.5
G41C U64G	0.735
A42C A65G C66G	≤ 0.5
A42U A43C C49G A65C	≤ 0.5
A42C C66U	0.816
A42G G51C	≤ 0.5
A42G G51A	0.822
A42G A57U	0.714
A42G A57G	0.768
A42C A45U C46U	0.861

Variant	yeast fitness
A42G C61U G63C	≤ 0.5
G41C G52C	0.527
A42U A45U C49G U53A	≤ 0.5
A42C C61U	0.668
A42C A57U	0.688
A42C A57C	0.62
A42C A45C U53A A65C A69U	≤ 0.5
G41C C61G A65C	≤ 0.5
A42G G68C A69G	0.563
A42U C61U	0.827
A42U A57G G58A A70U	≤ 0.5
A42C U59A	0.764
A42C U59G	0.752
A42C U54A G67C A69U	0.571
A42G G44C C49U A57C	≤ 0.5
A42G U59C	0.714
A42G U59A	0.939
A42C U47C U54A G67C A69U	≤ 0.5
G41C C55A	0.617
G41C C55U	0.787
A42G C62U A69C	0.696
A42C G50A U64A	≤ 0.5
A42G C49U U59C C61U	≤ 0.5
G41C C60U U64G	≤ 0.5

Variant	yeast fitness
A42U C62A A70C	0.581
A42U A43G	0.88
A42C C60U G68A	≤ 0.5
A42G C60U A69G A70U	≤ 0.5
G41C G51C	0.52
A42U C61U A70C	0.709
A42U A45U	1.09
A42U A45G	0.918
A42C U47C G63A	0.692
A42C A45C G52C	≤ 0.5
G41C G48A C55A	0.569
A42G C61U	0.853
A42G C61A	0.553
A42C G63C	0.681
G41U C46A A70U	0.632
A42G A70U	0.941
A42G C61A G63C	≤ 0.5
A42C C60G C62G G68C	≤ 0.5
A42U C46G G52C C62A	≤ 0.5
A42U C55U C66U	≤ 0.5
A42C U47A G63C A69C	0.578
A42C C62U A69U	0.689
A42U C61G A65U	≤ 0.5
